In ChEMBL document CHEMBL4257459, “Synergistic antifungal effect of cyclized chalcone derivatives and fluconazole against Candida albicans” (2017):
Values after ≈ are worked out from the molar mass of the structure shown. Active and inactive are the calls of the source. The calls are words filed in the database; no cut-off is given here.

Tests used:
Candida albicans [1] = experiment: Antifungal activity against fluconazole resistant Candida albicans 167-2 by CLSI protocol based broth microdilution method; assay type: functional
Method in brief: (§1)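 Broth microdilution per CLSI M27-A3 against clinical C. albicans isolates. Strains sub-cultured at least twice on Tryptone Soya Agar, 37 °C, 48 h. Compounds dissolved in DMSO at 2000 μg mL–1 stock. Fluconazole positive control, plus culture, media and vehicle controls. Run in duplicate; MIC in μg mL–1.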

Candida albicans [2] = experiment: Antifungal activity against fluconazole resistant Candida albicans A171 by CLSI protocol based broth microdilution method; assay type: functional; method in brief: as §1
Candida albicans [3] = experiment: Antifungal activity against fluconazole resistant Candida albicans 167-1 by CLSI protocol based broth microdilution method; assay type: functional; method in brief: as §1
Candida albicans [4] = experiment: Antifungal activity against fluconazole susceptible Candida albicans 002B1 by CLSI protocol based broth microdilution method; assay type: functional
Method in brief: (§2)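 Clinical isolates and control strain subcultured at least twice on TSA, 37 °C, 48 h. MICs by CLSI M27-A3 broth microdilution; compounds dissolved in DMSO to 2000 μg mL–1 stock. Fluconazole positive control, culture, media and DMSO vehicle controls in each run. Duplicate experiments; MIC in μg mL–1.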

Candida albicans [5] = experiment: Antifungal activity against fluconazole susceptible Candida albicans 003gr by CLSI protocol based broth microdilution method; assay type: functional; method in brief: as §2
Candida albicans [6] = experiment: Antifungal activity against fluconazole susceptible Candida albicans 004gr by CLSI protocol based broth microdilution method; assay type: functional; method in brief: as §2
Candida albicans [7] = experiment: Antifungal activity against fluconazole susceptible Candida albicans 004B1 by CLSI protocol based broth microdilution method; assay type: functional; method in brief: as §2
Candida albicans [8] = experiment: Antifungal activity against fluconazole susceptible Candida albicans 0079gr by CLSI protocol based broth microdilution method; assay type: functional; method in brief: as §2
Candida albicans [9] = experiment: Antifungal activity against fluconazole susceptible Candida albicans 0072gr by CLSI protocol based broth microdilution method; assay type: functional; method in brief: as §2
Candida albicans [10] = experiment: Antifungal activity against Candida albicans ATCC 90028 by CLSI protocol based broth microdilution method; assay type: functional; method in brief: as §2
Candida albicans [11] = experiment: Inhibition of ergosterol biosynthesis in fluconazole resistant Candida albicans A171 at 8 ug/ml relative to control; assay type: functional
Method in brief: (§3)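 Total sterols quantified by alcoholic KOH extraction in cells grown in 50 ml TSB with compounds at MIC and ½ MIC; untreated and 8 μg mL–1 fluconazole controls. Spectral scan; ergosterol content from A281.5 and A230 absorbances, dilution factor and pellet weight, correcting for 24(28) DHE.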

Candida albicans [12] = experiment: Inhibition of ergosterol biosynthesis in fluconazole susceptible Candida albicans ATCC 90028 at 8 ug/ml relative to control; assay type: functional; method in brief: as §3
Candida albicans [13] = experiment: Up regulation of ERG11 gene expression in fluconazole resistant Candida albicans A171 at 8 ug/ml after 2 hrs by qRT PCR analysis; assay type: functional, organism-based
Method in brief: (§4)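 Cells exposed 2 h to test agents at MIC. Total RNA isolated, cDNA synthesized, qPCR for ERG11 with ACT1 as endogenous control. Triplicate independent experiments, reported as mean ± standard deviation.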

Candida albicans [14] = experiment: Down regulation of ERG11 gene expression in fluconazole susceptible Candida albicans ATCC 90028 at 8 ug/ml after 2 hrs by qRT PCR analysis; assay type: functional, organism-based; method in brief: as §4
Candida albicans [15] = experiment: Antifungal activity against fluconazole resistant Candida albicans A171 in presence of fluconazole by CLSI protocol based broth microdilution method; assay type: functional
Method in brief: (§5)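 Checkerboard-style combination with fluconazole at a 1 : 1 ratio, over concentrations 2–4 fold below each agent's MIC alone, by CLSI broth microdilution. Fractional inhibitory concentration index calculated and interpreted as synergy (<0.5), additive (0.5–1), indifferent or antagonistic.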

Candida albicans [16] = experiment: Antifungal activity against fluconazole resistant Candida albicans 167-1 in presence of fluconazole by CLSI protocol based broth microdilution method; assay type: functional; method in brief: as §5
Candida albicans [17] = experiment: Antifungal activity against fluconazole resistant Candida albicans 167-2 in presence of fluconazole by CLSI protocol based broth microdilution method; assay type: functional; method in brief: as §5
Candida albicans [18] = experiment: Antifungal activity against fluconazole susceptible Candida albicans 002B1 in presence of fluconazole by CLSI protocol based broth microdilution method; assay type: functional
Candida albicans [19] = experiment: Antifungal activity against fluconazole susceptible Candida albicans 003gr in presence of fluconazole by CLSI protocol based broth microdilution method; assay type: functional
Candida albicans [20] = experiment: Antifungal activity against fluconazole susceptible Candida albicans 004gr in presence of fluconazole by CLSI protocol based broth microdilution method; assay type: functional
Candida albicans [21] = experiment: Antifungal activity against fluconazole susceptible Candida albicans 004B1 in presence of fluconazole by CLSI protocol based broth microdilution method; assay type: functional
Candida albicans [22] = experiment: Antifungal activity against fluconazole susceptible Candida albicans 0079gr in presence of fluconazole by CLSI protocol based broth microdilution method; assay type: functional
Candida albicans [23] = experiment: Antifungal activity against fluconazole susceptible Candida albicans 0072gr in presence of fluconazole by CLSI protocol based broth microdilution method; assay type: functional
Candida albicans [24] = experiment: Antifungal activity against Candida albicans ATCC 90028 in presence of fluconazole by CLSI protocol based broth microdilution method; assay type: functional
Candida albicans [25] = experiment: Inhibition of ABC efflux pumps in fluconazole resistant Candida albicans A171 assessed as reduction in energy-dependent rhodamine 6G efflux in presence of 0.1 M glucose after 25 mins by fluorescence assay relative to control
Method in brief: (§6)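 Cells grown in TSB at 37 °C for 8 h, washed, resuspended in glucose-free PBS at 1 × 10^8 cells. De-energized 45 min with 5 mM deoxyglucose plus 5 mM dinitrophenol. […] Washed, sampled 5–25 min, then 0.1 M glucose added. Absorbance 527 nm, R6G from standard curve.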

Candida albicans [26] = experiment: Inhibition of ABC efflux pumps in fluconazole resistant Candida albicans 167-1 assessed as reduction in energy-dependent rhodamine 6G efflux in presence of 0.1 M glucose after 25 mins […] relative to control
Candida albicans [27] = experiment: Inhibition of ABC efflux pumps in fluconazole resistant Candida albicans 167-2 assessed as reduction in energy-dependent rhodamine 6G efflux in presence of 0.1 M glucose after 25 mins […] relative to control
Candida albicans [28] = experiment: Inhibition of ABC efflux pumps in fluconazole susceptible Candida albicans 002B1 assessed as reduction in energy-dependent rhodamine 6G efflux in presence of 0.1 M glucose after 25 mins […] relative to control
Candida albicans [29] = experiment: Inhibition of ABC efflux pumps in fluconazole susceptible Candida albicans 003gr assessed as reduction in energy-dependent rhodamine 6G efflux in presence of 0.1 M glucose after 25 mins […] relative to control
Candida albicans [30] = experiment: Inhibition of ABC efflux pumps in fluconazole susceptible Candida albicans 004gr assessed as reduction in energy-dependent rhodamine 6G efflux in presence of 0.1 M glucose after 25 mins by fluorescence assay relative to control; method in brief: as §6
Candida albicans [31] = experiment: Inhibition of ABC efflux pumps in fluconazole susceptible Candida albicans 004B1 assessed as reduction in energy-dependent rhodamine 6G efflux in presence of 0.1 M glucose after 25 mins by fluorescence assay relative to control; method in brief: as §6
Candida albicans [32] = experiment: Inhibition of ABC efflux pumps in fluconazole susceptible Candida albicans 0079gr assessed as reduction in energy-dependent rhodamine 6G efflux in presence of 0.1 M glucose after 25 mins by fluorescence assay relative to control; method in brief: as §6
Candida albicans [33] = experiment: Inhibition of ABC efflux pumps in fluconazole susceptible Candida albicans 0072gr assessed as reduction in energy-dependent rhodamine 6G efflux in presence of 0.1 M glucose after 25 mins […] relative to control
Candida albicans [34] = experiment: Inhibition of ergosterol biosynthesis in fluconazole resistant Candida albicans A171 at 0.5 to 1 times MIC relative to control; assay type: functional; method in brief: as §3
Candida albicans [35] = experiment: Inhibition of ergosterol biosynthesis in fluconazole susceptible Candida albicans ATCC 90028 at 0.5 to 1 times MIC relative to control; assay type: functional
Method in brief: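 ATCC90028 grown in 50 ml TSB with MIC and ½ MIC of compound; untreated and 8 μg mL–1 fluconazole controls. Sterols extracted by alcoholic KOH method and spectrophotometrically scanned; ergosterol % calculated from A281.5 and A230 (E values 290 and 518) with dilution factor, per pellet weight.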

Candida albicans [36] = experiment: Down regulation of ERG11 gene expression in fluconazole resistant Candida albicans A171 at MIC after 2 hrs by qRT PCR analysis relative to control; assay type: functional; method in brief: as §4
Candida albicans [37] = experiment: Down regulation of ERG11 gene expression in fluconazole susceptible Candida albicans ATCC 90028 at MIC after 2 hrs by qRT PCR analysis relative to control; assay type: functional
Method in brief: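 Cells exposed to compound at MIC for 2 h; total RNA isolated, cDNA synthesised, ERG11 measured by real-time qPCR with ACT1 as endogenous control. Triplicate independent experiments; mean ± standard deviation.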

OC(Cn1cncn1)(Cn1cncn1)c1ccc(F)cc1F [FLUCONAZOLE]
MIC (Candida albicans [1]): 125 to 500 µg/mL (≈ 408 to 1630 µM) | MIC (Candida albicans [2]): 125 to 500 µg/mL (≈ 408 to 1630 µM) | MIC (Candida albicans [3]): 125 to 500 µg/mL (≈ 408 to 1630 µM) | MIC (Candida albicans [4]): 2 to 8 µg/mL (≈ 6.53 to 26.1 µM) | MIC (Candida albicans [5]): 2 to 8 µg/mL (≈ 6.53 to 26.1 µM) | MIC (Candida albicans [6]): 2 to 8 µg/mL (≈ 6.53 to 26.1 µM) | MIC (Candida albicans [7]): 2 to 8 µg/mL (≈ 6.53 to 26.1 µM) | MIC (Candida albicans [8]): 2 to 8 µg/mL (≈ 6.53 to 26.1 µM) | MIC (Candida albicans [9]): 2 to 8 µg/mL (≈ 6.53 to 26.1 µM) | MIC (Candida albicans [10]): 2 to 8 µg/mL (≈ 6.53 to 26.1 µM) | inhibition at 8 µg/mL (Candida albicans [11]): 11% | inhibition at 8 µg/mL (Candida albicans [12]): 100% | Activity (Candida albicans [13]): inactive | inhibition (Candida albicans [14]): Active

O=C1NC(c2ccccc2)=CC(c2ccc(C3C=C(c4ccccc4)NC(=O)N3)cc2)N1 (configuration not stated)
MIC (Candida albicans [1]): 4 to 8 µg/mL (≈ 9.47 to 18.9 µM) | MIC (Candida albicans [2]): 4 to 8 µg/mL (≈ 9.47 to 18.9 µM) | MIC (Candida albicans [3]): 4 to 8 µg/mL (≈ 9.47 to 18.9 µM) | MIC (Candida albicans [4]): 0.25 to 2 µg/mL (≈ 0.592 to 4.73 µM) | MIC (Candida albicans [5]): 0.25 to 2 µg/mL (≈ 0.592 to 4.73 µM) | MIC (Candida albicans [6]): 0.25 to 2 µg/mL (≈ 0.592 to 4.73 µM) | MIC (Candida albicans [7]): 0.25 to 2 µg/mL (≈ 0.592 to 4.73 µM) | MIC (Candida albicans [8]): 0.25 to 2 µg/mL (≈ 0.592 to 4.73 µM) | MIC (Candida albicans [9]): 0.25 to 2 µg/mL (≈ 0.592 to 4.73 µM) | MIC (Candida albicans [10]): 0.25 to 2 µg/mL (≈ 0.592 to 4.73 µM) | fractional inhibitory concentration index (FICI) (Candida albicans [15]): 0.031 - 0.25 | fractional inhibitory concentration index (FICI) (Candida albicans [16]): 0.031 - 0.25 | fractional inhibitory concentration index (FICI) (Candida albicans [17]): 0.031 | fractional inhibitory concentration index (FICI) (Candida albicans [18]): 0.13 - 0.38 | fractional inhibitory concentration index (FICI) (Candida albicans [19]): 0.13 - 0.38 | fractional inhibitory concentration index (FICI) (Candida albicans [20]): 0.13 - 0.38 | fractional inhibitory concentration index (FICI) (Candida albicans [21]): 0.13 - 0.38 | fractional inhibitory concentration index (FICI) (Candida albicans [22]): 0.13 - 0.38 | fractional inhibitory concentration index (FICI) (Candida albicans [23]): 0.13 - 0.38 | fractional inhibitory concentration index (FICI) (Candida albicans [24]): 0.13 - 0.38 | inhibition (Candida albicans [25]): < 20% | inhibition (Candida albicans [26]): < 20% | inhibition (Candida albicans [27]): < 20% | inhibition (Candida albicans [28]): < 20% | inhibition (Candida albicans [29]): < 20% | inhibition (Candida albicans [30]): < 20% | inhibition (Candida albicans [31]): < 20% | inhibition (Candida albicans [32]): < 20% | inhibition (Candida albicans [33]): < 20% | inhibition (INH) (Candida albicans [34]): 49 - 94% | inhibition (INH) (Candida albicans [35]): 66 - 99% | fold change (FC) (Candida albicans [36]): 1.25 - 10 | fold change (FC) (Candida albicans [37]): 1.5 - 13
